We go through 2 compounds from ChEMBL document CHEMBL1156957, “Synthesis, antitubulin, and antiproliferative SAR of analogues of 2-methoxyestradiol-3,17-O,O-bis-sulfamate” (J Med Chem, 2010).

Assay [1] in a line: Inhibition of bovine brain tubulin assembly assessed as decrease in turbidity after 20 mins. Also on record: species or system Bos taurus. The procedure, abridged: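 Bovine brain tubulin at 1.0 mg/mL (10 μM) preincubated 15 min at 30 °C with varying compound concentrations, no GTP. Chilled on ice, then GTP added (0.4 mM final). Baseline taken at 0 °C, then rapid jump to 30 °C and turbidity rise followed spectrophotometrically for 20 min. IC50 is the concentration halving the turbidity increase.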

Assay [2] concerns MCF7. The assay can be described thus: Antiproliferative activity against human MCF7 cells after 96 hrs by WST-1 assay. Type of assay: functional. To be noted: MCF7, 96 h.
The subject of assay [3] is HOP-62. As to the kind of experiment: Antiproliferative activity against human HOP62 cells after 96 hrs by WST-1 assay. The note with it: HOP-62, 96 h. Type of assay: functional. A general note: Tetrazolium dyes change colour on reduction, which living cells bring about.
Assay [4] has as its system OVCAR-3. The assay can be described thus: Antiproliferative activity against human OVCAR-3 cells after 96 hrs by WST-1 assay. Type of assay: functional. The note with it: OVCAR-3, 96 h.
Assay [5] concerns SF-539. As to the kind of experiment: Antiproliferative activity against human SF539 cells after 96 hrs by WST-1 assay. Type of assay: functional. The note with it: SF-539, 96 h.
The species entered for assay [6] is Bos taurus. The assay can be described thus: Displacement of [3H]colchicine from bovine brain tubulin at 5 uM after 10 mins. Background: Displacement assays read how much labelled ligand stays bound in the presence of the test substance.
For assay [7], the system named is HCT-116. As to the kind of experiment: Antiproliferative activity against human HCT116 cells after 96 hrs by WST-1 assay. Type of assay: functional. To be noted: HCT-116, 96 h.
Assay [8] relates to UACC-62. The assay can be described thus: Antiproliferative activity against human UACC62 cells after 96 hrs by WST-1 assay. Type of assay: functional. To be noted: UACC-62, 96 h.
Assay [9] has as its system MDA-MB-231. As to the kind of experiment: Antiproliferative activity against human MDA-MB-231 cells after 96 hrs by WST-1 assay. Type of assay: functional. The note with it: MDA-MB-231, 96 h. The procedure, abridged:
(§1)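 DU-145 and MDA-MB-231 cells kept in RPMI-1640 with 10% FBS, penicillin and streptomycin at 37 °C, 5% CO2. Seeded at 5000 cells/well and exposed to 10^-9–10^-4 M compound or vehicle for 96 h. Live cells counted by WST-1. Viability taken as percent of mean control and GI50 derived. Triplicate experiments.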

The test system of assay [10] is DU-145. The assay can be described thus: Antiproliferative activity against human DU145 cells after 96 hrs by WST-1 assay. Type of assay: functional. To be noted: DU-145, 96 h. The procedure, abridged: as §1
The test system of assay [11] is SN12C. As to the kind of experiment: Antiproliferative activity against human SN12C cells after 96 hrs by WST-1 assay. Type of assay: functional.

By IC50 is commonly meant the concentration needed to halve the response being measured. Usually GI50 stands for the concentration giving 50% growth inhibition. Low values mean more potent growth inhibition, high ones less potent growth inhibition. As for `COc1cc2c(cc1OS(=O)(=O)N(C)C)CC[C@@H]1[C@@H]2CC[C@]2(C)C(=O)CC[C@@H]12`, the IC50 in assay [1] is > 40000 nM. In assay [2], the GI50 was > 10000 nM.
One may read the inhibition as how much of the control response was suppressed. For `CCc1cc2c(cc1OS(N)(=O)=O)CC[C@@H]1[C@@H]2CC[C@]2(C)[C@@H](C[N+](=O)[O-])CC[C@@H]12`, the GI50 in [3] was found to be 31 nM; in assay [4], 25 nM; in assay [5], 21 nM; in [7], 41 nM; in assay [8], 63 nM; in assay [9], 170 nM. Further, the GI50 in assay [10] was found to be 140 nM; in [11] it was 66 nM. Moreover, in [1], the IC50 came to 1700 nM. The same compound yielded an inhibition in assay [6] of 74%.
